Source: ChEMBL document CHEMBL1141164, “Design and synthesis of a series of melamine-based nitroheterocycles with activity against Trypanosomatid parasites” (J Med Chem, 2005)
Values joined by “and” are separate entries in the source; they are usually repeats but may differ in a detail not shown here. Identical values can stand only once.

How the values were obtained:
Leishmania donovani [1] = experiment: Inhibitory concentration in vitro against intracellular amastigotes of Leishmania donovani in mouse peritoneal macrophages incubated for 96 hr at 27 degree C
L6 = experiment: Concentration causing cytotoxicity to 50% of L-6 rat skeletal myoblasts; format: functional, cell-based
Procedure, shortened: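 L-6 rat skeletal myoblasts run in the same Alamar Blue assay as the trypanosome screen. Serial dilutions spanning 90 to 0.123 μg/mL, 72 h at 37 °C under 5% CO2, then Alamar Blue for a further 2–4 h. Fluorescence read at ex 536/em 588 nm and expressed as % of control to give IC50.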

Mus musculus [2] = experiment: In vivo antitrypanosomal activity at a dose of 4*20 mg/kg, i.p., in mice infected with Trypanosoma brucei brucei STIB 795 strain; 0/4; format: functional
[3] = tested on: Trypanosoma brucei rhodesiense; experiment: Inhibitory concentration in vitro against blood stream Trypanosoma brucei rhodesiense incubated for 72 hr at 37 degree C; format: functional, organism-based
Procedure, shortened: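 T. b. rhodesiense STIB900 trypomastigotes, a 1982 human isolate from Tanzania, grown in minimum essential medium with 2-mercaptoethanol and 15% heat-inactivated horse serum. Drug dilutions 90 to 0.123 μg/mL, 72 h at 37 °C, 5% CO2.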

Trypanosoma cruzi [4] = experiment: In vitro inhibitory concentration against intracellular amastigotes of Trypanosoma cruzi in rat skeletal myoblasts incubated for 37 degree C for 4 days; format: functional, organism-based; conditions: 96 h
Procedure, shortened: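 L-6 myoblasts seeded at 2000 cells/well in RPMI 1640 with 10% FBS and 2 mM L-glutamine. After 24 h, 5000 T. cruzi Tulahuen C2C4 (LacZ) trypomastigotes added with serial drug dilution. Incubated 4 days at 37 °C in 5% CO2, then CPRG/Nonidet added.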

Mus musculus [5] = experiment: In vivo antitrypanosomal activity at a dose of 4*20 mg/kg, i.p., in mice infected with Trypanosoma brucei brucei STIB 795 strain, measured as survival days (control 7 days); format: functional
[6] = tested on: Trypanosoma brucei brucei; experiment: In vitro inhibitory concentration against blood stream Trypanosoma brucei brucei AT1 wild type incubated for 72 h at 37 degree C; format: functional, organism-based
Procedure, shortened: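 Wild-type T. b. brucei trypomastigotes, tested alongside the P2 knockout (TbAT1-/-). Alamar Blue viability assay used to derive IC50 values.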

Trypanosoma brucei [7] = experiment: Inhibitory concentration against wild-type (427) Trypanosoma brucei; format: functional, organism-based
Trypanosoma brucei [8] = experiment: Inhibitory concentration against RAD51-/- mutant Trypanosoma brucei
Trypanosoma cruzi [9] = experiment: In vivo activity at a dose of 45 mg/kg, p.o., for 5 doses in rodent model with Trypanosoma cruzi, measured as survival days (control 13 days); conditions: route oral
Trypanosoma cruzi [10] = experiment: In vivo percent inhibition of compound at a dose of 45 mg/kg, p.o., for 5 doses in rodent model with Trypanosoma cruzi [ND = not determined]; conditions: po
[11] = tested on: Trypanosoma brucei brucei; experiment: In vitro inhibitory concentration against blood stream Trypanosoma brucei brucei AT1 knockout mutant with a non functional P2 transporter incubated for 72 h at 37 degree C; format: organism-based
Procedure, shortened: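 Bloodstream T. b. brucei trypomastigotes, wild type or P2 transporter knockout (TbAT1-/-), were tested side by side. Viability was read by Alamar Blue fluorescence and IC50 values were determined.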

Leishmania donovani [12] = experiment: Inhibitory concentration in vitro against intracellular amastigotes of Leishmania donovani in mouse peritoneal macrophages incubated for 96 hr at […]; tox is toxic to macrophages
[13] = molecular target: T1, Nucleoside transporter 2 (Trypanosoma brucei brucei) (UniProt Q9U763); experiment: In vitro inhibitory concentration against P2 aminopurine transporter of Trypanosoma brucei brucei 427 adenosine (0.5 uM) uptake in presence of 1 mM inosine
T1 sequence (whole entry): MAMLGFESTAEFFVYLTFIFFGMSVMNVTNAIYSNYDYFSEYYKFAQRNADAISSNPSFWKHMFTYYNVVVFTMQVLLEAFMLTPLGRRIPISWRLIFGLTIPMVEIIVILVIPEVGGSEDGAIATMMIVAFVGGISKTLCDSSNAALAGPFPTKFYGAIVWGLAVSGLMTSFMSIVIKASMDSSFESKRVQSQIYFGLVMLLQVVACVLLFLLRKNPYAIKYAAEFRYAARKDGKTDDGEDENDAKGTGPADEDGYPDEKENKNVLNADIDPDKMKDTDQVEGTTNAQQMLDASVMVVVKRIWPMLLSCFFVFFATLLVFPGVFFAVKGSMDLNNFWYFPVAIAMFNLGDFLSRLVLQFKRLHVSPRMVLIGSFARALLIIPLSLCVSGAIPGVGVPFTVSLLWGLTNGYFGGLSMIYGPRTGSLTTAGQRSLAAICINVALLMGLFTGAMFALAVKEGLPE
Procedure, shortened: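 Blood-purified T. b. brucei 427 held on ice in Carter's buffered saline. Uptake of radiolabeled adenosine fixed at 0.5 μM via P2, measured with 1 mM inosine present to block P1, by centrifugation through oil over a range of inhibitor concentrations. IC50 obtained by plotting inhibition against inhibitor concentration.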

Mus musculus [14] = experiment: In vivo antitrypanosomal activity at a dose of 4*20 mg/kg, i.p., in mice infected with Trypanosoma brucei brucei STIB 795 strain; 4/4; format: functional
Mus musculus [15] = experiment: In vivo antitrypanosomal activity at a dose of 4*20 mg/kg, i.p., in mice infected with Trypanosoma brucei rhodesiense STIB 900 strain, measured as survival days (control 6.5 days); format: functional
Mus musculus [16] = experiment: In vivo antitrypanosomal activity at a dose of 4*20 mg/kg, i.p., in mice infected with Trypanosoma brucei rhodesiense STIB 900 strain; 1/4; format: functional
Trypanosoma cruzi [17] = experiment: In vivo activity at a dose of 25 mg/kg, i.p., for 5 doses in rodent model with Trypanosoma cruzi, measured as survival days (control 13 days); conditions: route intraperitoneal
Mus musculus [18] = experiment: In vivo antitrypanosomal activity at a dose of 4*20 mg/kg, i.p., in mice infected with Trypanosoma brucei rhodesiense STIB 900 strain; 0/4; format: functional
Mus musculus [19] = experiment: In vivo antitrypanosomal activity at a dose of 4*20 mg/kg, i.p., in mice infected with Trypanosoma brucei rhodesiense STIB 900 strain, measured as survival days (control 7 days); format: functional
Trypanosoma cruzi [20] = experiment: In vivo activity at a dose of 15 mg/kg, i.p., for 5 doses in rodent model with Trypanosoma cruzi, measured as survival days (control 13 days); conditions: route intraperitoneal
Mus musculus [21] = experiment: In vivo antitrypanosomal activity at a dose of 4*1 mg/kg, i.p., in mice infected with Trypanosoma brucei brucei STIB 795 strain; 2/4; format: functional
Mus musculus [22] = experiment: In vivo antitrypanosomal activity at a dose of 4*8 mg/kg, i.p., in mice infected with Trypanosoma brucei rhodesiense STIB 900 strain, measured as cured/infected; 4/4; format: functional
Mus musculus [23] = experiment: In vivo antitrypanosomal activity at a dose of 4*1 mg/kg, i.p., in mice infected with Trypanosoma brucei rhodesiense STIB 900 strain, measured as survival days (control 7 days); ND is not determined; format: functional
Mus musculus [24] = experiment: In vivo antitrypanosomal activity at a dose of 4*1 mg/kg, i.p., in mice infected with Trypanosoma brucei brucei STIB 795 strain, measured as survival days (control 7 days); format: functional
Mus musculus [25] = experiment: In vivo antitrypanosomal activity at a dose of 4*8 mg/kg, i.p., in mice infected with Trypanosoma brucei rhodesiense STIB 900 strain, measured as survival days (control 7 days); ND is not determined; format: functional
Mus musculus [26] = experiment: In vivo antitrypanosomal activity at a dose of 4*1 mg/kg, i.p., in mice infected with Trypanosoma brucei rhodesiense STIB 900 strain, measured as cured/infected; 0/4; format: functional
Mus musculus [27] = experiment: In vivo antitrypanosomal activity at a dose of 4*20 mg/kg, i.p., in mice infected with Trypanosoma brucei rhodesiense STIB 900 strain, measured as cured/infected; 0/4; format: functional
Mus musculus [28] = experiment: In vivo antitrypanosomal activity at a dose of 4*5 mg/kg, i.p., in mice infected with Trypanosoma brucei brucei STIB 795 strain, measured as survival days (control 7 days); format: functional
Mus musculus [29] = experiment: In vivo antitrypanosomal activity at a dose of 4*5 mg/kg, i.p., in mice infected with Trypanosoma brucei brucei STIB 795 strain; 4/4; format: functional
Mus musculus [30] = experiment: In vivo antitrypanosomal activity at a dose of 4*20 mg/kg, i.p., in mice infected with Trypanosoma brucei rhodesiense STIB 900 strain, measured as survival days (control 7 days); ND is not determined; format: functional
Trypanosoma cruzi [31] = experiment: In vivo activity at a dose of 50 mg/kg, i.p., for 5 doses in mice infected with Trypanosoma cruzi, measured as survival days (control 13 days)
Mus musculus [32] = experiment: In vivo antitrypanosomal activity at a dose of 4*20 mg/kg, i.p., in mice infected with Trypanosoma brucei rhodesiense STIB 900 strain; 2/4; format: functional
Trypanosoma cruzi [33] = experiment: In vivo activity at a dose of 50 mg/kg, i.p., for 5 doses in mice infected with Trypanosoma cruzi, measured as survival days (control 13 days); conditions: ip, 312 h

SMILES | IC50 (L6) [µM] | IC50 [3] [µM] | IC50 (Trypanosoma cruzi [4]) [µM] | IC50 [6] [µM] | IC50 [11] [µM] | IC50 (Leishmania donovani [12]) | IC50 [13] [µM] | other results
CNc1nc(NC)nc(N/N=C/c2ccc([N+](=O)[O-])o2)n1 | 44.1 | 0.01 | 0.24 | – | – | – | – | IC50 (Leishmania donovani [1]): 3.14 µM; Cured/Infected (Mus musculus [2]): 0; Survival (Mus musculus [5]): 5.25 days
CC1CS(=O)(=O)CCN1/N=C/c1ccc([N+](=O)[O-])o1 (stereo not given) [NIFURTIMOX] | 68 | 1.5 | 1.5 | 5.6 | – | – | – | IC50 (Leishmania donovani [1]): 68 µM; IC50 (Trypanosoma brucei [7]): 4.1 µM and 11.4 µM; IC50 (Trypanosoma brucei [8]): 4.3 µM
Nc1nc(N)nc(N/N=C/c2ccc([N+](=O)[O-])cc2)n1 | – | 29.9 | 91.5 | > 75 | – | – | – | –
O=C(Cn1ccnc1[N+](=O)[O-])NCc1ccccc1 [BENZNIDAZOLE] | – | – | – | – | – | – | – | Survival (Trypanosoma cruzi [9]): >30 days; IC50 (Trypanosoma brucei [7]; Trypanosoma brucei): 116 µM; IC50 (Trypanosoma brucei [8]): 114 µM; inhibition in vivo at 45 mg/kg (Trypanosoma cruzi [10]): 100%
O=[N+]([O-])c1ccc(/C=N/O)o1 [NIFUROXIME] | 40 | 0.68 | – | 1.18 | 1.26 | Toxic | 300 | –
Nc1nc(N)nc(N/N=C/c2ccc([N+](=O)[O-])o2)n1 | 183 | 0.025 | 2.1 | 0.23 | 0.38 | – | 22.9 | IC50 (Leishmania donovani [1]): > 12.5 µM; Cured/Infected (Mus musculus [14]): 4; IC50 (Trypanosoma brucei [7]): 0.08 µM; IC50 (Trypanosoma brucei [7]; Trypanosoma brucei): 0.08 µM; IC50 (Trypanosoma brucei [8]): 0.1 µM; Survival (Mus musculus [15]): 35.25 days; Cured/Infected (Mus musculus [16]): 1; Survival (Mus musculus [5]): >60 days; Survival (Trypanosoma cruzi [17]): 13 days
CN(C)c1nc(N/N=C/c2ccc([N+](=O)[O-])o2)nc(N(C)C)n1 | 18.7 | 0.003 | 0.38 | 0.2 | 0.3 | Toxic | 129 | Cured/Infected (Mus musculus [18]): 0; Survival (Mus musculus [19]): 7.25 days; Survival (Trypanosoma cruzi [20]): 12.8 days
Nc1nc(N)nc(N/N=C/c2cccc([N+](=O)[O-])c2)n1 | – | 52.9 | 328 | > 75 | – | – | – | –
NNc1nc(N)nc(N)n1 | – | – | – | > 200 | > 200 | – | 11.9 | –
Nc1nc(N)nc(Nc2ccc([As]3SCC(CO)S3)cc2)n1 (stereo not given) [MELARSOPROL] | – | 0.006 | 0.006 | 0.053 | 0.12 | – | 1.2 | IC50 (Leishmania donovani [1]): 7.8 µM; Cured/Infected (Mus musculus [21]): 2; Cured/Infected (Mus musculus [22]): 4; Survival (Mus musculus [23]): 21.25 days; Survival (Mus musculus [24]): >60 days; Survival (Mus musculus [25]): >60 days; Cured/Infected (Mus musculus [26]): 0
N=C(N)c1ccc(OCCCCCOc2ccc(C(=N)N)cc2)cc1 [PENTAMIDINE] | – | – | – | – | – | – | – | Cured/Infected (Mus musculus [27]): 0; Survival (Mus musculus [28]): >60 days; Cured/Infected (Mus musculus [29]): 4; Survival (Mus musculus [30]): 42.75 days
Nc1nc(N)nc(N/N=C/c2cccs2)n1 | 78.2 | 10.2 | 85.8 | 89 | 170 | Toxic | 4.9 | –
Nc1nc(N)nc(N/N=C/c2ccco2)n1 | > 400 | 12.9 | > 400 | 16.5 | 29.3 | Toxic | 15.9 | –
Nc1nc(N)nc(N/N=C/c2ccc([N+](=O)[O-])s2)n1 | 11.8 | 0.24 | 2.6 | 0.85 | 1.52 | Toxic | 1.9 | –
N/N=C/c1ccc([N+](=O)[O-])o1 | 20 | 2.3 | – | 23.5 | 13.5 | Toxic | 404 | –
CNc1nc(N)nc(N/N=C/c2ccc([N+](=O)[O-])o2)n1 | 48.9 | 0.018 | 0.39 | 0.13 | 0.06 | – | – | Survival (Trypanosoma cruzi [31]): 13 days; IC50 (Leishmania donovani [1]): 0.75 µM; Cured/Infected (Mus musculus [14]): 4; Cured/Infected (Mus musculus [32]): 2; Survival (Mus musculus [19]): >38.5 days; IC50 (Trypanosoma brucei [7]): 0.08 µM; IC50 (Trypanosoma brucei [7]; Trypanosoma brucei): 0.08 µM; IC50 (Trypanosoma brucei [8]): 0.07 µM; Survival (Mus musculus [5]): >60 days; inhibition in vivo at 50 mg/kg (Trypanosoma cruzi [33]): 27.8%
Nc1nc(N)nc(N/N=C/c2ccccc2[N+](=O)[O-])n1 | – | 36.5 | 328 | > 75 | – | – | – | –
N#Cc1ccc(/C=N/Nc2nc(N)nc(N)n2)o1 | – | 46.3 | 122 | – | – | – | – | –
